pIC50, pKi: −log10 of the molar value.
Assays:
cruzain [1] = target: T1, cruzain (Trypanosoma cruzi, UniProt P25779); assay: LC/MS stability of compounds in the presence or absence of cruzain; assay type: physicochemical; details: for behaviour as cruzain substrate: LC/MS and time-dependence assay
Method in brief: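 Test compound solutions in 2 mM Bis Tris pH 5.8, with or without 100 nM cruzain, analysed by LC/MS at time points from 30 min to 24 h, with elution monitored at 254 nm, to detect degradation and whether cruzain catalyses it. In a separate run, cruzain activity was followed after incubation with test compound (1 or 10 μM) from 0 to 240 min.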

cruzain [2] = target: T1, cruzain; assay: Cruzain inhibition assay; assay type: biochemical; details: for time-dependence of cruzain inhibition over incubation: incubation 0 to 240 min, 1 μM of 8, 10 μM of 11, 10 uM of 4, 100 uM of 5
cruzain [3] = target: T1, cruzain; assay: In vitro activity of compound 11 and representative analogues against cruzain; assay type: biochemical

T1 sequence (P25779 123-337 limits assumed): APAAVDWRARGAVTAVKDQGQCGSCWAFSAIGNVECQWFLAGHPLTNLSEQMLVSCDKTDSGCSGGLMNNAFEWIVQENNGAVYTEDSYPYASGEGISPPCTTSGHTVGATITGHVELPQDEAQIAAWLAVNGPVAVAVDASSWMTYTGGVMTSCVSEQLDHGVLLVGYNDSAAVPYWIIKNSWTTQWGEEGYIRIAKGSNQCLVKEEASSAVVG

| behaviour as cruzain substrate (cruzain [1]) | pKi (cruzain [2]) | SMILES | stability by LC/MS in the absence of cruzain (cruzain [1]; 2 mM Bis Tris pH 5.8, no cruzain, one day) | time-dependence of cruzain inhibition over incubation (cruzain [2]) | pIC50 (cruzain [3]) |
| --- | --- | --- | --- | --- | --- |
|  | 7.19 | O=C(CNC(=O)c1ccccc1)OC(C(=O)Nc1cc(C(F)(F)F)ccc1Cl)c1ccccc1 (stereo not drawn) [Compound 8] |  | clear time-dependent effect |  |
| did not behave as substrates |  | CC(C)C(NC(=O)c1ccco1)C(=O)NCC(c1ccco1)N1CCCCC1 (stereo not drawn) [Compound 5] |  |  |  |
| did not behave as substrates | 5.80 | COc1ccc(Cl)cc1NC(=O)COC(=O)C(CC(C)C)N1C(=O)C2CC=CCC2C1=O (stereo not drawn) [Compound 4] |  |  |  |

| SMILES | behaviour as cruzain substrate (cruzain [1]) | pKi (cruzain [2]) | stability by LC/MS in the absence of cruzain (cruzain [1]; 2 mM Bis Tris pH 5.8, no cruzain, one day) | time-dependence of cruzain inhibition over incubation (cruzain [2]) | pIC50 (cruzain [3]) |
| --- | --- | --- | --- | --- | --- |
| O=C(CNC(=O)c1ccc(Cl)cc1)OC(C(=O)Nc1ccc(Cl)cc1C(F)(F)F)c1ccccc1 (stereo not drawn) [Compound 11] | identified as a cruzain substrate |  | still observed in solution even after one day of incubation | clear time-dependent effect | 6.59 |
